From PubChem BioAssay
Pf gamet viab – late stage P. falciparum gametocyte viability inhibitors, primary screen, ATP luminescence, HTS. P. falciparum stage V gametocytes, 24 h. 150,000 tested, 0.065% active. AID 743093, 2013. inhibition, % at 10.9 µM;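 active means inhibition above the mean plus 3 SD of compounds within the control limits, set per campaign, cut at about 38% in these data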;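 further: 0% = DMSO wells and 100% = medium only without gametocytes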
ROMK mod – ROMK potassium channel modulators, primary screen, cell-based, thallium flux, MLSMR library. AID 1918, 2009. Tet-inducible ROMK, thallium flux fluorescence; actives lie on both sides. 130,000 tested, 2% active. B-score at 10 µM. ATP-sensitive inward rectifier potassium channel 1 (Homo sapiens), P48048;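 active means signal ratio slope over the read window, or its plate-corrected B-score, at least 3 SD from the plate mean, either direction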;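 further: B-score of the F/F0 ratio slope over 7 to 12 s after thallium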
Target sequence (P48048 whole entry, looked up): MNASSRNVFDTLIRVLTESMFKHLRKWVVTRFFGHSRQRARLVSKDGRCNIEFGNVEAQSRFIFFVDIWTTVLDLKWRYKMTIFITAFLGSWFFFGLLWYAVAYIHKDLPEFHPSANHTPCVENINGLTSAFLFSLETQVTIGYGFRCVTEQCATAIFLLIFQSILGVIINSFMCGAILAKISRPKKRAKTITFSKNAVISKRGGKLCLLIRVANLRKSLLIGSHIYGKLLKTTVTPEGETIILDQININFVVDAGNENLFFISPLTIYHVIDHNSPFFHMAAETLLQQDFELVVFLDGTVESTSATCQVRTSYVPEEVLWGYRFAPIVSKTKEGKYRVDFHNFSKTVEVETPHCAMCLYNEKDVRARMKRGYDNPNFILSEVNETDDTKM
Calb biofilm kill – clotrimazole potentiators killing C. albicans biofilm, primary screen, 4-compound mixtures; C. albicans biofilm persisters + clotrimazole, fluorescence viability; primary screen in compound mixtures of four per well; inhibition, % at 7.6 µM; 120,000 tested, 0.02% active; AID 1242, 2008;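 active means inhibition above 30.3% in the primary screen of four-compound pools, then above 30% when the compound was retested; inconclusive means passed the primary limit but could not be retested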;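 further: compounds exposed to preformed 24 h biofilms for 48 h; 0% = untreated biofilm control and 100% = clotrimazole plus chlorhexidine kill blank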
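System: C. albicans CAF4-2 wild-type biofilms; Medium: RPMI/MOPS medium, pH 7.0; Reagent: Clotrimazole, 50 µg/mL; Times: biofilm formation 24 h, compound exposure 48 h, 37 °C; Detection: 2-h Alamar Blue fluorescence, 535/590 nm excitation/emission; Evaluation: percent inhibition of biofilm viability.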
ROMK hit retest – ROMK channel modulator hit retest, confirmation, cell-based, thallium flux, duplicate, resupplied hits | fluorescence ratio; stronger effect = lower value | normalized thallium flux (F/F0 slope) at 10 µM | AID 1917, 2009 | 3,000 tested, 54% active | shares compounds with ROMK mod;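 active means Flux at 10 µM at least 3 SD below or above vehicle control mean in one or both replicates; inconclusive means no clear call, values can overlap the other calls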
* marks the source's active call; other numbers are inactive results; ? = inconclusive; . = not tested or not shown. The sample as a whole holds a higher share of hits than the screen did.

SMILES	Pf gamet viab	ROMK mod	Calb biofilm kill	ROMK hit retest
CNC(=O)Nc1cc(NC(=O)NC)cc(C(F)(F)F)c1	-16	-0.51	13	.
CCC(=O)NC(Nc1sc2c(c1C(=O)OC)CCN(C)C2)(C(F)(F)F)C(F)(F)F	-3	-0.18	5	.
CCCn1nnnc1NC(=O)COc1ccc(Br)cc1	19	0.42	12	.
CCOc1c2ccc(C(=O)NCc3ccc(C)cc3)cc2nn1CCOC	10	-0.023	.	.
c1ccc2c(-c3ccncc3)c[nH]c2c1	1	4*	.	0.091
Cc1ccc(NC(=S)NC(=O)c2ccc(Br)o2)c(C)c1	-11	1.3	8	.
CCN(CC)CCCNc1nc(-c2ccccc2)nc2ccccc12	.	-0.99	13	.
CCCCCCCCNc1ncnc2ccccc12	.	-0.99	.	.
CCCCCCCCCCOC(=O)C[N+](C)(C)C/C=C(/C)Cl	6	.	8	0.057*
C#CCOCCOCCOCCNc1nc(N2CCN(C(=O)[C@H](Cc3ccc(O)cc3)n3cc(CCO)nn3)CC2)nc(N2CCN(C(=O)[C@H](Cc3ccc(O)cc3)n3cc(CCO)nn3)CC2)n1	.	-0.033	4	.
CCc1ccc(-c2nc(CN3CCC(C(=O)NCCN(CC)c4ccccc4)CC3)c(C)o2)cc1	-1	.	.	.
Cc1cc(OCC(=O)N(C)C2CCCCC2)ccc1Cl	-3	.	-1	.
CCSc1nnc2nc(C)cc(C)n12	.	1.9*	.	0.08
CC(=O)Nc1ncc(Cc2ccc(Cl)cc2Cl)s1	-18	2.2	13	.
CC(=O)Nc1ccc(C)c(NS(=O)(=O)c2cccc(C(F)(F)F)c2)c1	-31	.	16	.
COc1ccc(NS(=O)(=O)c2cc(NC(=O)c3ccco3)ccc2N2CCCC2)cc1	.	.	4	.
CCCCOc1ccc(CSCCN=C(N)N)cc1	19	-3.4*	31*	0.054*
CN(C)c1cc(O)c(C(=S)Nc2ccccc2)c(N(C)C)c1	.	-3.3*	.	0.063*
CCOC(=O)C(=Cc1cc(=O)c(OC)co1)C(=O)OCC	-17	-4.1*	9	0.048*
COc1cccc(NC(=O)N2CCN(c3nc(-c4cccc(OC)c4)cs3)CC2)c1	-20	.	-5	0.068*
Cc1ccc(S(=O)(=O)/N=C2/NC(=O)/C(=C/c3ccccc3)S2)cc1	6	-4.6*	20	0.051*
CCOC(=O)COn1c(=O)c(-c2cccs2)[n+]([O-])c2ccccc21	-16	-4.2*	.	0.059*
O=C(c1cccc(N2C(=O)C3CC=CCC3C2=O)c1)N1CCCc2ccccc21 (stereo not drawn)	-18	0.11	8	.
COc1ccc(NC(=O)c2ccc(-c3ccc([N+](=O)[O-])cc3)o2)cc1	-13	-0.42	18	.
O=C(c1ccc(-n2c(SCc3cccc(F)c3)nc3ccccc3c2=O)cc1)N1CCOCC1	.	-3.4*	19	0.059*
SMILES	Pf gamet viab	ROMK mod	Calb biofilm kill	ROMK hit retest
COC(=O)c1ccc(OC(=O)c2ccc(OC)c(OC)c2)c(OC)c1	.	-3.9*	.	0.08
O=C(NCc1ccncc1)c1ccc(Br)cc1	26	.	.	.
N#C/C(=C\c1ccncc1)c1nc2ccccc2c(=O)[nH]1	-11	-4.9*	-4	0.051*
CCOc1ccccc1CN1CCN(Cc2ccc(C)o2)CC1CCO (stereo not drawn)	11	-0.018	21	.
C/C(=C\c1ccccc1)C(=O)Nc1nccs1	-6	1.1*	-2	?
COc1ccc(OCC2CCCN(Cc3nc(CC4CC4)no3)C2)cc1 (stereo not drawn)	10	-0.63	22	.
C#CCNC(=O)C1=C[C@@H](c2coc3ccccc3c2=O)C[C@@H](OCc2ccc(CO)cc2)O1	-26	.	13	.
O=C(/C=C/c1cccnc1)c1ccc(NC(=O)c2cccc(Br)c2)cc1	.	-0.38	.	.
CC(C)(C)c1ccc(C(=O)NNC(=S)NCc2ccco2)cc1	0	.	23	.
O=C1CCCCCN1Sc1ccccc1	-27	.	.	0.043*
CCOC(=O)N1CCN(CC(=O)Nc2ccc([N+](=O)[O-])cc2C(=O)Nc2ccccc2F)CC1	10	.	9	.
Cc1n[nH]c(=O)n1-c1cccc(C(F)(F)F)c1	-4	.	.	0.076
CN(C)c1ccc(/C=C2\SC(=S)N(Nc3ncc(C(F)(F)F)cc3Cl)C2=O)cc1	-13	.	.	.
CCn1c(SCC(=O)Nc2cc(C)on2)nnc1-c1ccc(OC)cc1	7	0.39	13	.
C/C(N)=C(/C#N)C(=O)CSc1nnc(-c2ccc(OC(F)F)cc2)o1	.	-0.076	.	.
CNC(=S)N(Cc1ccc(OC)cc1)Cc1cc2ccc(C)cc2[nH]c1=O	-1	.	3	.
Cc1ccc(OCC(=O)Oc2ccc(C)c(C)c2)cc1	14	.	.	.
Cc1nc(Sc2ccc(Br)cc2)c(C#N)c(C)c1[N+](=O)[O-]	-2	.	6	.
COc1cc(-c2nnc3sc(Cc4ccc(Cl)cc4)nn23)cc(OC)c1OC	1	.	.	.
CCCN(CCC)C1=CC(=[N+]2CCCC2)CC(C)(C)C1	16	-0.9	16	.
O=C(COC(=O)C1CCN(/C=C/C(=O)C(F)(F)F)CC1)Nc1cccc(F)c1	-39	-0.0071	18	.
CCCN(CC1CC1)C(=S)Nc1ccccc1F	-10	.	0	.
COc1cc(C(=O)Nc2nc(C)c(Cc3ccc4c(c3)OCO4)s2)cc(OC)c1OC	-1	2.6*	7	0.11*
CCN1/C(=C\c2ccc3cc(C)ccc3[n+]2CC)Sc2cc(C)c(C)cc21	9	-5*	10	0.047*
C[C@H](CO)N1C[C@H](C)[C@@H](CN(C)C(=O)Nc2ccc(C(F)(F)F)cc2)Oc2c(NC(=O)Cc3ccccc3)cccc2C1=O	-15	.	.	.
SMILES	Pf gamet viab	ROMK mod	Calb biofilm kill	ROMK hit retest
CC(=O)c1cc2c(cc1NC(=O)c1cc3nc(C(C)C)cc(C(F)(F)F)n3n1)OCO2	.	.	.	0.075
O=C(CCCN1C(=O)/C(=C/c2cccc(Br)c2)SC1=S)Nc1ccccn1	12	.	.	.
COc1cc(CCC(O)CC(=O)CCc2ccccc2)ccc1O (stereo not drawn)	.	.	15	.
O=C(NCc1ccccc1)c1onc(CSc2ccc(Cl)cc2)c1C(=O)NCC1CC1	12	.	.	.
COc1ccccc1-c1cc(C(F)(F)F)nc(S(=O)(=O)CCCC(=O)O)n1	.	0.011	.	.
CCCCCOc1ccc(CSC(=N)N)cc1[N+](=O)[O-]	-4	.	.	0.052*
Cc1nn(CCCC(=O)N2CCN(c3ccc(F)cc3)CC2)c(C)c1[N+](=O)[O-]	11	-6*	12	0.054*
CN(Cc1ccccc1NS(=O)(=O)c1ccc2ccccc2c1)C1CCCCC1	-5	-2.9*	7	?
COc1ccc(C(C)C)cc1S(=O)(=O)n1ccnc1C	-14	-0.95	15	.
